Experimental findings from ChEMBL document CHEMBL1126752, “Synthesis and biological activity of cis-(3aR)-(-)-2,3,3a,4,5,9b-hexahydro- 3-propyl-1H-benz[e]indole-9-carboxamide: a potent and selective 5-HT1A receptor agonist with good oral availability” (J Med Chem, 1993) are described below.

For series [1], the system named is Mus musculus. Kind of series: Effect on hypothermia in mice following subcutaneous administration. The settings on record: sc.
Series [2] can be described thus: Half-life in rats. Format: ADME, organism-based. The settings on record: rat, in vivo. A digest of the protocol: (§1)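 Male Sprague-Dawley rats (300 g) sampled from arterial catheters 24 h after surgery over 10-24 h. Dosing was 5 µmol/kg iv and 40 µmol/kg po, with oral rats fasted 18 h. Parent drug in blood measured by GC/MS after pH 11 dichloromethane extraction with internal standard, samples run in duplicate. Availability from po/iv AUC ratio (n = 4).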

The subject of series [3] is Mus musculus. Put plainly: Effect on hypothermia in mice following peroral administration. The note with it: po.
Series [4] deals with Felis catus. Put plainly: Inhibition of sympathetic nerve discharge (SND) in anesthetized cat. Format: functional. The gist of the method: (§2)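 Adult cats (2.5-4.0 kg) anesthetized with ketamine 11 mg/kg im then chloralose 80 mg/kg iv. Animals paralyzed with gallamine, ventilated, and kept at 37-38 °C. Blood pressure recorded via femoral artery. Sympathetic activity quantified by cumulative integration. Increasing doses given iv cumulatively at 20-min intervals.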

For series [5], the system named is Mus musculus. Kind of series: Swimming activity of the treated mice/control mice at 39 umol/kg, sc. Format: functional.
The species named for series [6] is Rattus norvegicus. Put plainly: Compound was tested for gross behavioral response in rats; partial 5-HT syndrome. Format: functional, organism-based.
Series [7] concerns Felis catus. Put plainly: Maximum decrease in sympathetic nerve discharge in anesthetized cat. Format: functional. A digest of the protocol: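 Cats (2.5-4.0 kg) anesthetized with ketamine 11 mg/kg im then chloralose 80 mg/kg iv, paralyzed with gallamine and ventilated, rectal temperature kept at 37-38 °C. Increasing iv doses given cumulatively at 20-min intervals; sympathetic activity quantified by cumulative integration and expressed as percent of control.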

Series [8] concerns Rattus norvegicus. Kind of series: 5-HTP accumulation in corpus striatum of reserpinized rats following subcutaneous administration. Format: functional. The settings on record: sc.
Series [9] deals with Rattus norvegicus. Kind of series: Oral availability obtained from blood plasma levels of the parent compound following 5 umol /kg intravenous and 40 umol /kg peroral administration. Format: functional, organism-based. The gist of the method:
as §1

For series [10], the system named is Rattus norvegicus. Put plainly: 5-HTP accumulation in hemispheres of reserpinized rats following subcutaneous administration. Format: functional. The note with it: sc.
Series [11] has as its system Rattus norvegicus. Put plainly: DOPA accumulation in hemispheres of reserpinized rats following subcutaneous administration at highest dose tested (50 umol/kg); Inactive. Format: functional, organism-based.
The subject of series [12] is Rattus norvegicus. Put plainly: In vivo motor activity at 12.5 umol/kg (sc) in male rats expressed as accumulated counts/30 min (p < 0.001). Format: functional.
The subject of series [13] is Rattus norvegicus. Kind of series: DOPA accumulation in limbic system of reserpinized rats following subcutaneous administration at highest dose tested (50 umol/kg); Inactive. Format: functional, organism-based.
The test system of series [14] is Mus musculus. Put plainly: Swimming activity of the treated mice/control mice at 12 umol/kg, sc (p < 0.001). Format: functional.
Series [15] concerns Rattus norvegicus. Put plainly: DOPA accumulation in corpus striatum of reserpinized rats following subcutaneous administration at highest dose tested (50 umol/kg); Inactive. Format: functional, organism-based.
For series [16], the system named is Rattus norvegicus. Put plainly: 5-HTP accumulation in limbic system of reserpinized rats following subcutaneous administration. Format: functional. The note with it: sc.
The subject of series [17] is Felis catus. Put plainly: Percent arterial blood pressure at sympathetic nerve discharge in anesthetized cat. Format: functional. The gist of the method: as §2
Series [18] deals with Mus musculus. Kind of series: Swimming activity of the treated mice/control mice at 3.9 umol/kg, sc. Format: functional.
Series [19] addresses T1, 5-hydroxytryptamine receptor 1A (Homo sapiens, UniProt P08908).
T1 sequence (P08908 whole entry): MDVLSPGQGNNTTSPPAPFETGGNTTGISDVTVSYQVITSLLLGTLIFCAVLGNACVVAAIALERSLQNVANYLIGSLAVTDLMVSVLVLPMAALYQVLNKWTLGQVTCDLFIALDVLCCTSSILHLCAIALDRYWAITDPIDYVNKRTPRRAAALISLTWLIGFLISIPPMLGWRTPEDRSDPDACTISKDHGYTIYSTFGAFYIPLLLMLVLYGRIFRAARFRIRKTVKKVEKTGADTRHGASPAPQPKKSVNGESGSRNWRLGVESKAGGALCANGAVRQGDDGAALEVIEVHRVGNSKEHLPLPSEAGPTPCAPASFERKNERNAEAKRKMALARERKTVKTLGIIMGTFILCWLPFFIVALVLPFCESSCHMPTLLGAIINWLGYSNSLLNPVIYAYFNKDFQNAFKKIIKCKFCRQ
Put plainly: Binding affinity against [3H]8-OH-DPAT-labeled 5-hydroxytryptamine 1A receptor sites in cloned CHO cells. Format: cell-based. A digest of the protocol: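 Competition binding against [3H]-8-OH-DPAT (85 Ci/mmol, 1.2 nM) using 11 dilutions of test compound. Receptor was cloned mammalian 5-HT1A expressed in CHO-K1 cells. IC50 from a one-site nonlinear least-squares fit, converted to Ki by Cheng-Prusoff. Ki reported ±SEM.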

The species named for series [20] is Rattus norvegicus. Kind of series: Inhibition of 5-HT1A cell firing in rats. Format: functional. The gist of the method:
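Male Sprague-Dawley rats (280-330 g) under chloral hydrate anesthesia (400 mg/kg ip), drug given iv via femoral vein in distilled water. Dorsal raphe serotonergic neurons recorded extracellularly and confirmed histologically by dye deposit. Firing rate followed by integrated ratemeter.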

Series [21] deals with Felis catus. Put plainly: Maximum decrease in blood pressure observed following 1 mg/kg dose in anesthetized cat. Format: functional. Further details: unit not given here. A digest of the protocol: as §2
Series [22] deals with Mus musculus. Kind of series: Swimming activity of the treated mice/control mice at 39 umol/kg, sc (p < 0.05). Format: functional.
The subject of series [23] is Mus musculus. Kind of series: Swimming activity of the treated mice/control mice at 12 umol/kg, sc. Format: functional.
The test system of series [24] is Rattus norvegicus. Kind of series: 5-HTP accumulation in corpus striatum of reserpinized rats following subcutaneous administration at highest dose tested (50 umol/kg); Inactive. Format: functional, organism-based.
Series [25] deals with Rattus norvegicus. Kind of series: 5-HTP accumulation in hemispheres of reserpinized rats following subcutaneous administration at highest dose tested (50 umol/kg); Inactive. Format: functional, organism-based.
The species named for series [26] is Rattus norvegicus. Put plainly: Compound was tested for gross behavioral response in rats; no change. Format: functional, organism-based.
In series [27] the test system is Rattus norvegicus. Kind of series: 5-HTP accumulation in limbic system of reserpinized rats following subcutaneous administration at highest dose tested (50 umol/kg); Inactive. Format: functional, organism-based.
Series [28] relates to Rattus norvegicus. Kind of series: In vivo motor activity at 50 umol/kg (sc) in male rats expressed as accumulated counts/30 min. Format: functional.

The source made the active and inactive calls. The rule behind the calls is not given here.

On to `CCCN1CCC2c3c(cccc3C(N)=O)CCC21` (racemic), for which the ED50 – broadly, the dose at which the effect has come halfway, by size or by number of responders – in the series on Mus musculus [1] was 3.8 µmol/kg; in the series on Mus musculus [3] it was 28 µmol/kg; in the series with Felis catus [4], 0.1 µmol/kg; in the series with Rattus norvegicus [8], 0.95 µmol/kg; with Rattus norvegicus [10] it was 1.25 µmol/kg; in the series with Rattus norvegicus [16], 0.93 µmol/kg. In the series filed under Rattus norvegicus [20], this compound registered an ED50 of 0.009 µmol/kg. For the same compound, the half-life (commonly the time in which the quantity being followed falls by half) in series [2] is 1.5 h. For the same compound, the values for the Swimming activity in the series with Mus musculus [5], in the series on Mus musculus [14] and with Mus musculus [18] were 2.9, 6.6 and 1.2, respectively. Besides, the Response entry in the series filed under Rattus norvegicus [6] was “Partially active”. Also, the Max decrease with Felis catus [7] is 33; in the series on Felis catus [21] it was 63. Moreover, in the series with Rattus norvegicus [9], the bioavailability stood at 70%. For the same compound, the NA entry in the series on Rattus norvegicus [11], in the series with Rattus norvegicus [13] and in the series on Rattus norvegicus [15] was “inactive” throughout. For the same compound, the “Accumulated counts/30 min” value with Rattus norvegicus [12] worked out at 88. Further, the BP in the series on Felis catus [17] was 82%. Moreover, the Ki (as a rule, a measure of affinity in units of concentration, obtained from inhibition or displacement) in series [19] was found to be 2.9 nM.

In the case of `CCCN1CC[C@H]2c3c(cccc3C(N)=O)CC[C@H]21` (stereo in doubt; (-)-3b), the figures for the Swimming activity in the series with Mus musculus [22] and in the series on Mus musculus [23] were 1.7 and 0.7, respectively. The compound also registered a Ki in [19] of 28 nM.

As to `CCCN1CCC2c3c(cccc3C(N)=O)CC[C@@H]21` (single isomer, unassigned; (+)-3b) [listing 1 of 2 here], the ED50 entry with Rattus norvegicus [24], with Rattus norvegicus [25], in the series with Rattus norvegicus [11], with Rattus norvegicus [13], in the series with Rattus norvegicus [15] and with Rattus norvegicus [27] was “inactive” throughout. Besides, the Response entry in the series filed under Rattus norvegicus [26] was “inactive”.

For the compound `CCCN1CCC2c3c(cccc3C(N)=O)CC[C@@H]21` (single isomer, unassigned; (+)-3b) [listing 2 of 2 here], the “Accumulated counts/30 min” value with Rattus norvegicus [28] is on record as 9. Besides, the Swimming activity in the series on Mus musculus [5] turned out to be 1.1; in the series on Mus musculus [23], 1.2. For the same compound, the Ki in [19] is > 1440 nM.
